Screens: PubChem, Broad Institute
RAD52 anneal inh = RAD52 (human) annealing inhibition. recombinant RAD52 DNA annealing, FRET fluorescence. 360,000 tested, 0.46% active. inhibition, % at 18.7 µM. AID 651710;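 active = every replicate showing at least 50% inhibition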
AF4-AF9 inh = inhibitors of human MLL-AF4/AF9 interaction; P42568; AlphaScreen, biotin-AF4 peptide binding to FLAG-AF9; inhibition, % at 10 µM; 350,000 tested, 0.47% active; AID 651704;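 active = every replicate reaching a set inhibition limit, whatever the replicate mean, cut at about 25% in these data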
E-sel inducer = induces E-selectin expression in human endothelial cells; P16581; HUVEC E-selectin immunofluorescence imaging; normalized: neutral wells 0, TNF-alpha wells 100; activation, % at 7.58 µM; 260,000 tested, 0.37% active; AID 686992;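 active = mean E-selectin-positive cell signal at least 10% of the positive control, reached in at least 60% of replicates, without over 20% cell loss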
Target sequence (P16581 whole entry, looked up): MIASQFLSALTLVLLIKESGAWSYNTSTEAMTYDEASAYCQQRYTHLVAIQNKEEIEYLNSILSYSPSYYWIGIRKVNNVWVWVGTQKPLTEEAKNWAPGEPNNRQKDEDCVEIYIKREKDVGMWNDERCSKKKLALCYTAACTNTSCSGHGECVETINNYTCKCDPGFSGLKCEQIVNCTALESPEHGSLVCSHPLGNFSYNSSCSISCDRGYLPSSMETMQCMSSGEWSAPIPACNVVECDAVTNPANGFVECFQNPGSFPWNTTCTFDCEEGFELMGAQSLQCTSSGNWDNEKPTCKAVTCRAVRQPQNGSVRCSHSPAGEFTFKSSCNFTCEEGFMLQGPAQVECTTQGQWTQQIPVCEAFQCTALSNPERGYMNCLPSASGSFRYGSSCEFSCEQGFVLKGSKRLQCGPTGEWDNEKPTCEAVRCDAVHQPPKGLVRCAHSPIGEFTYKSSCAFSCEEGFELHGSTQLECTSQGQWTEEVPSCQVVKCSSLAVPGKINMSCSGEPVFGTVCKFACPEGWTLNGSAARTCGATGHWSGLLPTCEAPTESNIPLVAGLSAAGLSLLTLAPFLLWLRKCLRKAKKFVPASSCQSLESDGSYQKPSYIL
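Test system: HUVEC | Signal: Immunofluorescence imaging | Read-out: Percent E-selectin-positive cells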
rRNA inh HTS = selective bacterial rRNA inhibition in E. coli; E. coli WT GFP vs humanized-ribosome RFP mutants, fluorescence, 24 h; hits give low values; DMSO median 0, no signal -100; GFP signal change (wild-type ribosome), % (concentration not given with the values); 350,000 tested, 1.6% active;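 active = significant combined selectivity score with lowered wild-type GFP, culture density cut under 30%, mutant RFP and density less affected; inactive = any of these conditions unmet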
GSIS activator = GLuc luminescence reporter in INS-1E cells, primary screen for activators of glucose-dependent secretion of insulin. INS-1E GLuc reporter insulin secretion, 2-3 h. activation, % at 16.6 µM. 370,000 tested, 0.61% active;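 active = lowest replicate activation of at least 40%, so every replicate reaches that level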
RAD54 inh = RAD54 (human) branch migration inhibition; Q92698; RAD54 Holliday junction branch migration, FAM/BHQ fluorescence; inhibition, % at 10.4 µM; 360,000 tested, 0.14% active;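 active = mean normalized replicate activity at least 40 and at least half of replicates scoring 40 or more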;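 also: inhibitors cause a drop in the FAM fluorescence signal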
Hits are given with their value; 0 = inactive; - = not tested or not shown. Hits are enriched below; roughly 2.6% of the tested compounds scored in any of these assays.

SMILES	RAD52 anneal inh	AF4-AF9 inh	E-sel inducer	rRNA inh HTS	GSIS activator	RAD54 inh
O=C(CNCc1cccc2ccccc12)Nc1ccccc1[N+](=O)[O-]	0	0	0	-30.6	0	-
O=S(=O)(CCN1C=CC(C(F)(F)F)=NCC1)c1ccc(F)cc1	0	0	0	0	0	0
Cc1cc(-c2ccc(Br)cc2)n2nc(C)cc2n1	0	0	0	-	43	0
O=C(c1ccncc1)N1CC(=O)N2[C@@H](CO)[C@H](c3ccc(-c4cccnc4)cc3)[C@@H]2C1	0	0	0	0	0	-
O=C(CCN1CCCCC1)NCC[C@@H]1CC[C@H](NC(=O)C2CC2)[C@@H](CO)O1	0	0	0	0	0	0
COCC(=O)Nc1ccc2c(c1)[C@H]1C[C@H](CC(=O)N3CCc4ccccc4C3)O[C@@H](CO)[C@H]1O2	0	0	0	0	0	0
O=C1OC(Oc2ccccc2)(c2ccccc2)c2ccccc21 (centres undefined)	-	-	-	-	0	0
C[C@H](CO)N1C[C@H](C)[C@@H](CN(C)Cc2ccccc2)OCCCC[C@H](C)Oc2ccc(NS(=O)(=O)c3ccc(Cl)cc3)cc2C1=O	0	0	-	0	0	0
COc1ccc(NC(=O)N2CCCCN3[C@@H](CO)[C@H](c4ccc(-c5ccccc5F)cc4)[C@@H]3C2)cc1	60	0	0	0	0	0
COC(=O)C[C@H]1CC[C@@H]2[C@H](COc3ccc(NC(=O)Nc4cc(C)cc(C)c4)cc3C(=O)N2C)O1	0	0	0	0	0	0
CCC(=O)Nc1ccc2c(c1)OC[C@@H](C)N(C(=O)c1ccc(F)cc1)C[C@H](C)[C@H](OC)CN(C)C2=O	0	0	0	0	0	0
O=C(C[C@H]1CC[C@H](NS(=O)(=O)c2ccc(F)cc2)[C@@H](CO)O1)N1CCc2ccccc2C1	0	0	0	0	0	0
CCOC(=O)CCCc1ccc(/C(C)=N/NC(N)=S)cc1	0	0	-	-44	-	-
CC(=O)Nc1sc2c(c1-c1nc3ccccc3s1)CCN(C(C)C)C2	-	-	-	-	-	77.6
CCOC(=O)C1CCN(C(=O)c2cc3c(=O)n4cccc(C)c4nc3s2)CC1	0	0	-	-19	0	0
CC(C)NC(=O)N[C@H]1C[C@@H]2O[C@@H](CO)CC[C@@H]2O[C@@H]1CCc1ccc(-c2ccccc2F)cc1	0	33	-	-	-	-
C[C@@H]1CN([C@H](C)CO)C(=O)c2cc(NC(=O)C3CCCCC3)ccc2O[C@@H]1CN(C)C(=O)Nc1ccc(C(F)(F)F)cc1	0	0	0	0	0	0
C[C@H](CO)N1C[C@H](C)[C@H](CN(C)C(=O)c2ccc3c(c2)OCO3)Oc2cc(-c3ccccc3)ccc2S1(=O)=O	0	0	108.5	0	0	0
N#C/C(=N/O)c1nc(-c2ccc(F)cc2)cs1	0	0	0	-40.7	0	-
COc1ccc2c(c1OC)C(=O)N1c3ccccc3COC21 (centres undefined)	-	-	-	-	-	0
COc1cccc(-c2ccc(C3[C@H]4CNC[C@@H]3N4S(=O)(=O)c3cccc(Cl)c3)cc2)c1 (some centres undefined)	53.0	0	0	0	0	-
COc1ccc(Br)c(-c2nnc(CS(=O)(=O)c3ccccc3)o2)c1	0	0	0	0	0	0
Cc1ccc(S(=O)(=O)Nc2ccc3c(c2)C(=O)N([C@H](C)CO)C[C@H](C)[C@@H](CN(C)CC2CCCCC2)OCCCC[C@H](C)O3)cc1	0	0	0	0	0	0
CC(C)CN(CC(C)C)C(=O)COn1nnc2ccc(S(=O)(=O)N3CCOCC3)cc21	0	0	0	0	0	0
COc1ccc(C(=O)OCC(=O)c2ccc(F)cc2)cc1OC	0	0	0	-22	0	0
SMILES	RAD52 anneal inh	AF4-AF9 inh	E-sel inducer	rRNA inh HTS	GSIS activator	RAD54 inh
Cc1cc2[nH]c3ccccc3c2c(C)n1	0	0	-	0	0	-
Cc1ccsc1-c1n[nH]c(=S)n1C1CCCCC1	0	0	0	-41	0	-
COCC(=O)N1C[C@H](C)[C@H](OC)CN(C)C(=O)c2ccc(NS(C)(=O)=O)cc2OC[C@@H]1C	0	0	0	0	0	0
COc1ccc(C(=O)N(c2ccccc2)c2nccc3ccccc23)cc1OC	0	0	0	-18.5	0	0
Cc1cc(=O)oc2c3c(cc(OCC(=O)NC(Cc4ccc(Cl)cc4)C(=O)O)c12)OC(C)(C)CC3 (centres undefined)	0	0	-	-38	0	0
N#Cc1c(-c2ccccc2)cc(C2CC2)nc1N	-	-	-	-	-	0
COc1ccc(S(=O)(=O)N2C[C@H](O)COC[C@@H]3O[C@@H](CC(=O)N[C@@H]4CCN(Cc5ccccc5)C4)CC[C@H]32)cc1	0	0	0	0	0	0
COc1ccccc1CCn1cnc(-c2cccc(F)c2)c1C(C)C	0	0	0	0	64	-
Nc1nc2n(n1)C(c1cccc(Cl)c1)CC(c1ccc(F)cc1)N2 (centres undefined)	0	0	0	0	48.5	0
CCc1ccccc1NC(=O)CN(C)Cc1c(O)ccc2ccccc12	0	0	0	0	0	0
O=C(Nc1ccc2c(c1)CCC2)c1ccccc1F	-	-	-	-	0	-
O=C(CSc1n[nH]c(=O)n1C1CC1)Nc1ccc(Cl)c(Cl)c1	0	0	0	-20.4	0	0
Cc1ccccc1-c1n[nH]c(=S)n1/N=C/c1c(C)nn(-c2ccccc2)c1C	-	-	-	-	91	0
O=c1[nH]c(C2CCN(S(=O)(=O)c3ccc4c(c3)OCCO4)CC2)nc2c1nnn2Cc1ccccc1F	0	0	-	-27.8	0	0
Cc1c(C)c2c(OCC(=O)NCC(=O)NCC(=O)O)cc3c(c2oc1=O)CCC(C)(C)O3	0	0	0	0	0	0
CCc1cc2c(COC(=O)c3cccc(S(C)(=O)=O)c3)cc(=O)oc2cc1O	0	0	-	0	50	0
O=C(C[C@@H]1CC[C@@H]2[C@H](COC[C@H](O)CN2S(=O)(=O)c2ccccc2)O1)NCC1CCCCC1	0	0	0	0	0	0
CCCC#Cc1cnc2c(c1)C(=O)N([C@@H](C)CO)C[C@@H](C)[C@H](CN(C)Cc1ccncc1)O2	0	0	0	0	0	0
Cc1cccc(NC(=O)/C(C#N)=C\c2cc(C)n(-c3ccc(C(=O)O)cc3)c2C)c1	0	0	-	-28	0	-
O=C(CCc1ccc(O)c(O)c1)NNC(=S)Nc1ccc(Br)cc1Cl	0	0	-	-24	0	0
